The values below come from ChEMBL document CHEMBL3098028, “Synthesis and in vitro and in vivo pharmacological evaluation of new 4-aminoquinoline-based compounds” (ACS Med Chem Lett, 2013).

A value given as a limit tells only on which side of the number the result lay.

One data set has as its system CHO. As to the kind of experiment: Cytotoxicity against CHO cells. Format: cell-based. The conditions noted are these: Cricetulus griseus.
Another data set deals with Cytochrome P450 2E1 (Homo sapiens, UniProt P05181). As to the kind of experiment: Inhibition of CYP2E1 in human liver microsomes assessed as chlorzoxazone 6-hydroxylation after 20 mins by LC-MS/MS analysis. Format: ADME.
Cytochrome P450 2E1, sequence (P05181 whole entry): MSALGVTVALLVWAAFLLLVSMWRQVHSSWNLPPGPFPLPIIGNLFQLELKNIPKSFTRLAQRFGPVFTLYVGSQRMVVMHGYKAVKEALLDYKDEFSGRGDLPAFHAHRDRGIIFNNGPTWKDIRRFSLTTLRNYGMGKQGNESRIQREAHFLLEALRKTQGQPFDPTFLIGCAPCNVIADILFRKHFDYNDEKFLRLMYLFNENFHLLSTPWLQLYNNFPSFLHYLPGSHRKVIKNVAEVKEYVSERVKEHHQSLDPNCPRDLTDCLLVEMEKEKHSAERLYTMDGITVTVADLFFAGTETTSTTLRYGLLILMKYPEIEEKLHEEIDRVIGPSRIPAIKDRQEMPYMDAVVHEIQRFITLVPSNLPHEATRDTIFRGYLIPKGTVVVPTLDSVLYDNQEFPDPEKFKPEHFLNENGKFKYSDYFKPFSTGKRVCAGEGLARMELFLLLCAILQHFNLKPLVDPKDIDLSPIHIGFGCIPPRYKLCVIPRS
In a further data set the target is T1, Cytochrome P450 2A6 (Homo sapiens, UniProt P11509).
T1 sequence (P11509 whole entry): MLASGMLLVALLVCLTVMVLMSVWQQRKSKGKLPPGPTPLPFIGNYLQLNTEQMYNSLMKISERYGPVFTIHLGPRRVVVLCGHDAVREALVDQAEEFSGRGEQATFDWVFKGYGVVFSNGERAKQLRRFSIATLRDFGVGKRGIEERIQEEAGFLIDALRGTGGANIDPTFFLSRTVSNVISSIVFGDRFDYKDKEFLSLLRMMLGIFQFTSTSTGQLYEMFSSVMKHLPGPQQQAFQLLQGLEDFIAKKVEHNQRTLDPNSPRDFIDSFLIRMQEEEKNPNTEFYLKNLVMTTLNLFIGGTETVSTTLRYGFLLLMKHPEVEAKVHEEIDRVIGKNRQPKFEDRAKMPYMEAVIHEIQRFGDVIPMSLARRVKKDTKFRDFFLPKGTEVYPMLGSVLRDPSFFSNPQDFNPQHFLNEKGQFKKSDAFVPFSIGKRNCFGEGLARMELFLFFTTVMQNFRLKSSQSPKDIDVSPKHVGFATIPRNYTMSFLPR
Nature of the data set: Inhibition of CYP2A6 in human liver microsomes assessed as coumarin 7-hydroxylation after 20 mins by LC-MS/MS analysis. Format: ADME.

In another data set the target is Cytochrome P450 2D6 (Homo sapiens, UniProt P10635). Nature of the data set: Inhibition of CYP2D6 in human liver microsomes assessed as bufuralol 1'-hydroxylation after 20 mins by LC-MS/MS analysis. Format: ADME.
Cytochrome P450 2D6, sequence (P10635 whole entry): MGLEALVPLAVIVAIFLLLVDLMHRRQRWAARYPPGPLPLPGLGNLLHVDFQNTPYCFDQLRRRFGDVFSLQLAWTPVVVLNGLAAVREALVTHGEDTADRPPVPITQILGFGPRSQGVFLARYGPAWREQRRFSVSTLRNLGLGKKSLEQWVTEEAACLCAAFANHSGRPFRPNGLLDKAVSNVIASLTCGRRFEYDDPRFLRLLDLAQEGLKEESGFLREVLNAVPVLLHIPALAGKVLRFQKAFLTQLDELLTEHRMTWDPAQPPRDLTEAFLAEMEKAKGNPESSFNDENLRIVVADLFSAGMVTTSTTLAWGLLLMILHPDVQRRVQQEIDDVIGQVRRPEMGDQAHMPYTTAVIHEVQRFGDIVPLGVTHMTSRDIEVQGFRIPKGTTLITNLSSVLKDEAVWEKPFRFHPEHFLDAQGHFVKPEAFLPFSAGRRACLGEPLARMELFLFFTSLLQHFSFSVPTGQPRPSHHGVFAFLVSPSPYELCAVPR
The nature of data set [1]: Kinetic solubility of the compound in 0.01 M HCl at pH 2 after 2 hrs by HPLC analysis. Format: physicochemical. The settings on record: read-out: Kinetic_solubility.
For a further data set, the system named is Plasmodium falciparum. As to the kind of experiment: Antiplasmodial activity against chloroquine-sensitive Plasmodium falciparum 3D7 after 24 hrs by [3H]hypoxanthine incorporation assay. Format: functional, organism-based. An outline of the steps: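 Antiplasmodial testing was done at the Swiss Tropical and Public Health Institute. Chloroquine, the reference drug, was tested as its diphosphate salt.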

In the case of `CC(C)(C)n1nnnc1C(NCCNc1ccnc2cc(Cl)ccc12)c1ccc(Cl)cc1` (stereo unspecified), the 50% inhibitory concentration (IC50) in the data set on CHO is 97.8 µM; on Cytochrome P450 2E1 it was greater than 20 µM; at Cytochrome P450 2A6, greater than 20 µM; at Cytochrome P450 2D6 it was 4 µM; with Plasmodium falciparum it was 2 nM. Further, in data set [1], the solubility kinetic at 2 h was greater than 200 µM.
